# MrgX1 PAM: positive allosteric modulators of MrgX1, primary screen, HEK293 cells, Fluo-4 calcium flux; Mas-related G-protein coupled receptor member X1 (Homo sapiens), Q96LB2; AID 588675, 2011; B-score at 10 µM; actives 0.63% (n = 310,000); FDSS; hits give high values;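 active = plate-corrected calcium response at least 3 library SD above typical, normal starting fluorescence, not activating the receptor alone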;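 also: compound read alongside a low EC10 to EC30 dose of BAM8-22 agonist; peak minus trough fluorescence over baseline measured at the second addition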
# Target sequence (Q96LB2 whole entry, looked up): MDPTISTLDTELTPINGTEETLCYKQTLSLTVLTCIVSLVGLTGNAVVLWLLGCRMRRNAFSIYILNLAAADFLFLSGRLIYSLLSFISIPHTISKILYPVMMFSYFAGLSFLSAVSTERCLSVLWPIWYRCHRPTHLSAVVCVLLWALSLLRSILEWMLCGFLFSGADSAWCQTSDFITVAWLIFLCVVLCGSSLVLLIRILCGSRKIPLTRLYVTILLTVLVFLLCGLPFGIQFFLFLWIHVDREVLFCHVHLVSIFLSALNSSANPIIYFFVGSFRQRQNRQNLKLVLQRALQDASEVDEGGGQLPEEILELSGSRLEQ
# RGS4 inh: RGS4 inhibitors, primary screen, cell-based, HEK293 M3R inducible RGS4, calcium flux. Regulator of G-protein signaling 4 (Homo sapiens), P49798. Fluo-4 calcium flux; hits give high values; triggered by carbachol at its EC20. B-score at 10 µM. actives 0.45% (n = 310,000);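 active = B-score, a plate-corrected calcium signal, over three deviations above library mean, with baseline fluorescence within five deviations of library mean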;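 also: RGS4 expression induced by doxycycline in cells with stable M3 receptor; B-score is computed from the integrated fluorescence ratio over baseline after carbachol; higher B-score means a larger calcium signal and so more RGS4 inhibition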
# Target sequence (P49798 whole entry, looked up): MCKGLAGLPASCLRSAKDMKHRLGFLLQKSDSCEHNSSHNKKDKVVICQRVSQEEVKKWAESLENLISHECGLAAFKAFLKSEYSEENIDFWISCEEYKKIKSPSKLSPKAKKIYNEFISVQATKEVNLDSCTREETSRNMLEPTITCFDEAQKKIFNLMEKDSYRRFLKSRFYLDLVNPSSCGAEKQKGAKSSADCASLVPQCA
# RGS4 act: RGS4 potentiators or activators, primary screen, cell-based, HEK293 M3R inducible RGS4, calcium flux. carbachol calcium flux Fluo4; hits give low values. B-score at 10 µM. actives 0.92% (n = 310,000). AID 463111, 2010;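 active = B-score of the integrated calcium signal more than 4 SD below the library mean, with starting fluorescence not abnormally high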;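 also: negative B-score means reduced calcium response which marks RGS4 activation or potentiation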
#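 Test system: HEK293 cells with stable M3R and inducible RGS4; also added: carbachol at ECmax as muscarinic agonist stimulus; schedule: dye loading 30 min 37 °C, buffer rest 30 min RT; technique: kinetic calcium fluorescence imaging with Fluo4-AM dye, 2 µM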
# MrgX1 ag: agonists of human MrgX1 receptor, primary screen, HEK293 cells, Fluo-4 calcium flux. Mas-related G-protein coupled receptor member X1 (Homo sapiens), Q96LB2. Fluo-4 calcium fluorescence, agonist mode; hits give high values. B-score at 10 µM. actives 0.44% (n = 310,000). AID 588627, 2011;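 active = calcium response B-score plate-corrected fluorescence ratio at least 3 library SD, with starting fluorescence B-score inside 5 SD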
#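 Material: MrgX1-expressing HEK293 cells; input: 15,000 cells per well; doses: test compound given as first of three sequential additions; schedule: overnight plating before 1 h dye loading; technique: Fluo-4 NW calcium-flux fluorescence, kinetic read; evaluation: baseline-normalised fluorescence change ratio, B-scored; control set: plate-wise positive and negative controls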
# MrgX1 antagonist: antagonists of human MrgX1 receptor, primary screen, HEK293 cells, Fluo-4 calcium flux. Mas-related G-protein coupled receptor member X1 (Homo sapiens), Q96LB2. BAM8-22 antagonism; hits give low values. B-score at 10 µM. actives 1.3% (n = 310,000). AID 588676, 2011;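 active = calcium-response B-score plate-corrected more than 3 library SD below zero, starting fluorescence within 5 deviations, no agonist response on first addition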;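 also: peak minus trough fluorescence over baseline after final BAM8-22 challenge near maximal dose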
# Starred values were filed as active, the others as inactive; i = inactive; · = not tested or not shown. A selection: hits, their analogues and other compounds. The true share with any hit is near 3.5%.
SMILES,MrgX1 PAM,RGS4 inh,RGS4 act,MrgX1 ag,MrgX1 antagonist
Cc1ccc(S(=O)(=O)NCC(=O)N/N=C/c2ccccc2O)cc1,i,i,i,i,-5.4*
O=c1c2ccccc2nc(/C=C/c2c[nH]c3ccccc23)n1CCO,i,i,-7.4*,i,i
CCOc1ccc(/C(O)=C2\C(=O)C(=O)N(CCOCCO)C2c2ccccc2OC)cc1 (configuration not stated),i,i,i,i,i
COc1ccc(C(=O)Nc2cc(=O)n(C)c(=O)n2C)cc1OC,i,i,i,i,i
Cc1cc([N+](=O)[O-])nn1CCCC(=O)NCc1ccc(F)cc1,14*,i,i,i,i
COc1ccc(N2CC(O)(c3ccc(OC(F)F)cc3)[N+]3=C2CCCC3)cc1 (configuration not stated),i,i,-8.3*,i,i
COc1ccc(C(=O)COC(=O)C(CCSC)NS(=O)(=O)c2ccc(Cl)cc2)cc1 (configuration not stated),i,i,i,i,i
Cc1nn2c(NCc3ccccn3)cc(C(C)C)nc2c1-c1ccccc1,i,i,i,i,i
COCCC(=O)N1CCC(Oc2ccc(C(=O)N3CCCC(CCCO)C3)cc2)CC1 (configuration not stated),i,i,i,i,i
Cc1cc(C(=O)N/N=C/c2cccs2)no1,i,i,i,28*,i
N#C/C(=C\c1ccccc1[N+](=O)[O-])c1nc(C2CC2)cs1,i,i,i,i,i
Cc1[nH]n(-c2ccccc2)c(=O)c1C(C[N+](=O)[O-])c1ccccc1Cl (configuration not stated),i,i,i,46*,i
C1=C(c2ccccc2)Nc2ncnn2C1c1ccccc1 (configuration not stated),8.2*,i,i,i,i
Cn1c(SCC(N)=O)nnc1-c1ccc(S(=O)(=O)N2CCCC2)cc1,i,i,i,i,i
Fc1cnc(N/N=C/c2ccc(-c3ccc(Br)cc3)o2)nc1N1CCOCC1,i,i,-7.8*,i,i
COc1cccc(/C=N/NC(=O)c2ccoc2C)c1,i,i,-8.5*,i,i
Cc1cccc(NC(=O)CCCN2C(=O)C(c3ccccc3)Oc3cccnc32)c1C (configuration not stated),i,i,i,i,i
O=C(O)c1ccccc1-c1ccccc1C(=O)Nc1ccc(-c2nc3cc(Cl)ccc3o2)cc1,i,i,i,i,-5.6*
CCOC(=O)C1=C(C)N=c2s/c(=C/c3cccc([N+](=O)[O-])c3O)c(=O)n2C1c1ccc(OC)cc1OC (configuration not stated),i,i,-8.4*,i,i
CCOC(=O)C1=C(C)N=c2s/c(=C\c3ccc(O)c([N+](=O)[O-])c3)c(=O)n2C1c1ccccc1OC (configuration not stated),i,i,i,i,-4.6*
COc1ccc(-n2c(O)c(/C=C3\C=Nc4ccccc43)c(=O)[nH]c2=O)cc1,·,i,i,·,·
O=C(Cn1ncc2c3ccccc3n(Cc3ccc(F)cc3)c2c1=O)N1CCN(c2ncccn2)CC1,i,i,i,i,-8.1*
C/C(CCN1CCc2nc(-c3ccccc3)c(-c3ccccc3)cc2C1)=N\O[C@@H](C)c1cn([C@H](CO)Cc2ccccc2)nn1,i,i,-8.9*,i,i
COc1ccc(-c2csc(N3CCN(S(=O)(=O)c4ccc5c(c4)NC(=O)CO5)CC3)n2)cc1,i,i,i,i,i
O=C1CC2c3ccccc3C1C1C(=O)N(CCc3ccccc3)C(=O)C21 (configuration not stated),i,i,i,i,i
SMILES,MrgX1 PAM,RGS4 inh,RGS4 act,MrgX1 ag,MrgX1 antagonist
CCOC(=O)N1CCN(C/C(Cl)=C/c2ccccc2)CC1,i,i,i,i,i
CCCCCC(=O)NC(=S)Nc1cccc(-c2nc3ncccc3o2)c1,i,i,i,i,i
COc1ccc(C(CNC(=O)C(=O)Nc2ccc3c(c2)OCO3)N2CCN(C)CC2)cc1 (configuration not stated),i,i,i,i,-6.2*
CC1CCN(CC(CS(=O)(=O)c2ccc([N+](=O)[O-])cc2)N2CCC(C)CC2)CC1 (configuration not stated),i,i,i,i,-5.2*
Cc1ccc(SCc2nc3ncccn3c2Br)cc1,i,i,-7.6*,i,i
CCOC(=O)c1c(NC(=O)c2nn(CC)cc2Br)sc(C)c1C,i,i,i,i,i
Cc1cccc[n+]1C1C(c2ccccc2)C(C#N)=C(C(=C=[N-])C#N)NC1(O)C1CC1 (configuration not stated),i,i,i,43*,i
CCc1ccccc1N(C(=O)Cn1nnc2ccccc21)C(C(=O)NCCOC)c1ccco1 (configuration not stated),i,i,i,i,i
C=CC[n+]1c(-c2ccc(Cl)cc2Cl)csc1Nc1c(C)n(C)n(-c2ccccc2)c1=O,i,i,i,28*,i
O=C(N/N=C/c1cc(Cl)ccc1O)c1ccncc1,i,i,i,i,-5.1*
C=CCC(C)(NCc1ccccc1)c1ccc(C)cc1 (configuration not stated),7.6*,i,i,i,i
O=C1CCCc2oc3c(cc(NS(=O)(=O)c4ccc5c6c(cccc46)C(=O)N5)c4ccccc43)c21,7*,i,i,i,i
Cc1c(Cl)c([N+](=O)[O-])nn1CCCC(=O)Nc1c(Cl)cccc1Cl,i,i,i,i,i
Cc1ccc(N(C)S(=O)(=O)c2c[nH]c3ccc([N+](=O)[O-])cc23)cc1,i,i,i,i,i
COc1ccc(N(CC(=O)N/N=C/c2cc3ccc(OC)cc3nc2Cl)S(=O)(=O)c2ccccc2)cc1,9.1*,i,i,i,i
Cc1ccccc1N/C(=C(/C(Cl)=C(Cl)Cl)[N+](=O)[O-])n1nnc2ccccc21,i,i,i,i,-5*
C[C@@H]1O[C@@H](OC2C(O)C(OCCc3ccc(O)c(O)c3)OC(CO)C2OC(=O)/C=C/c2ccc(O)c(O)c2)[C@H](O)[C@H](O)[C@H]1O (some centres not stated),i,i,i,i,-5.1*
O=C(Nc1ccncc1)c1ccc(Cl)c(S(=O)(=O)N2CCCCC2)c1,i,i,i,i,i
CCN(CC(=O)NCc1cccs1)S(=O)(=O)c1ccccc1Cl,i,i,i,i,i
COC(=O)CCC/C=C1\SC[C@@H](NC(=O)c2ccccc2)C1NC(C)=O (some centres not stated),i,i,i,i,i
CC(C)CCn1c(COc2ccccc2)n[nH]c1=S,i,i,-7.1*,i,i
Cc1ccc(OCCn2ccnc2)c([N+](=O)[O-])c1,11*,i,i,i,i
COc1ccc(C)cc1S(=O)(=O)N(C)CC(=O)N1CCC(C(N)=O)CC1,i,i,i,i,i
CC(C)(C)c1nnc(NC(=O)c2cc(-c3ccccc3)nc3ccccc23)s1,i,i,i,i,i
CC1=NN(c2ccc([N+](=O)[O-])cc2)C(=O)/C1=C\N(C)C,i,i,i,i,i

# Screening data from PubChem BioAssay.
